Here are results for 8 compounds from ChEMBL document CHEMBL1154977, “Antiproliferative activity of novel benzo[b][1,6]naphthyridines in human solid tumor cell lines” (Bioorg Med Chem Lett, 2010).

One assay concerns HeLa. The experiment in a line: Growth inhibition of human HeLa cells after 48 hrs by sulforhodamine B assay. The format is functional. Put shortly: (§1)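 Human solid tumor cells were exposed to drug for 48 h. Growth was measured by sulforhodamine B staining, and results were expressed as GI₅₀ (50% growth inhibition).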
Background: The SRB assay estimates cell density from bound dye.

For a further assay, the system named is Ishikawa. The assay is described as follows: Growth inhibition of human Ishikawa cells after 48 hrs by sulforhodamine B assay. Format: functional. Put shortly: as §1
Another assay concerns SW1573. The assay is described as follows: Growth inhibition of human SW1573 cells after 48 hrs by sulforhodamine B assay. The format is functional. The following applies: SW1573, 48 h. Put shortly:
as §1

A further assay has as its system T47D. The assay is described as follows: Growth inhibition of human T47D cells after 48 hrs by sulforhodamine B assay. Format: functional. An outline of the steps: as §1
The subject of the next assay is WiDr. The assay is described as follows: Growth inhibition of human WiDr cells after 48 hrs by sulforhodamine B assay. Format: functional. Put shortly: as §1
The subject of assay [1] is Escherichia coli. The assay is described as follows: Antibacterial activity against Escherichia coli ATCC 25922 after 24 hrs by broth microdilution method. The format is functional, organism-based. The conditions noted are these: ATCC 25922, 24 h. Put shortly:
(§2)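 Bacteria were grown on nutrient agar at 35–37 °C for 24 h and suspended in normal saline at about 5.0 × 10⁵ cfu mL⁻¹, matched to a 0.5 McFarland standard. Broth microdilution was run in Mueller Hinton broth with growth and sterility controls. Plates were incubated at 35–37 °C in a moist dark chamber, shaken, and read for optical density at 630 nm after 24 h.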
Background: Dilution methods test growth across graded concentrations, often in twofold steps.

In assay [2] the test system is Escherichia coli. The experiment in a line: Antibacterial activity against Escherichia coli ATCC 35218 after 24 hrs by broth microdilution method. The format is functional, organism-based. The conditions noted are these: ATCC 35218, 24 h. Put shortly:
as §2

A further assay relates to Enterococcus faecalis. The experiment in a line: Antibacterial activity against Enterococcus faecalis ATCC 29212 after 24 hrs by broth microdilution method. Format: functional, organism-based. The conditions noted are these: ATCC 29212, 24 h. Put shortly:
as §2

The test system of the next assay is Klebsiella oxytoca. The experiment in a line: Antibacterial activity against Klebsiella oxytoca ATCC 700324 after 24 hrs by broth microdilution method. The conditions noted are these: ATCC 700324, 24 h. The format is functional, organism-based.
The next assay deals with Klebsiella pneumoniae. The experiment in a line: Antibacterial activity against Klebsiella pneumoniae ATCC 700603 after 24 hrs by broth microdilution method. Format: functional, organism-based. The conditions noted are these: ATCC 700603, 24 h. Put shortly:
as §2

For the next assay, the system named is Pseudomonas aeruginosa. The experiment in a line: Antibacterial activity against Pseudomonas aeruginosa ATCC 27853 after 24 hrs by broth microdilution method. Format: functional, organism-based. The following applies: ATCC 27853, 24 h. Put shortly:
as §2

The test system of assay [3] is Staphylococcus aureus. The assay is described as follows: Antibacterial activity against Staphylococcus aureus ATCC 25923 after 24 hrs by broth microdilution method. Format: functional, organism-based. The conditions noted are these: ATCC 25923, 24 h. An outline of the steps:
(§3)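 Bacteria grown on nutrient agar at 35–37 °C for 24 h, then suspended in normal saline to approximately 5.0 × 10⁵ cfu mL⁻¹, matched to 0.5 McFarland. Broth microdilution in Mueller Hinton broth with growth and sterility controls. Incubated at 35–37 °C in a moist dark chamber, shaken, and optical density read at 630 nm after 24 h.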

Assay [4] has as its system Staphylococcus aureus. The assay is described as follows: Antibacterial activity against Staphylococcus aureus ATCC 29213 after 24 hrs by broth microdilution method. The format is functional, organism-based. The following applies: ATCC 29213, 24 h. Put shortly: as §3
Assay [5] concerns Staphylococcus aureus. The experiment in a line: Antibacterial activity against epidemic methicillin-resistant Staphylococcus aureus 16 after 24 hrs by broth microdilution method. The format is functional, organism-based. The conditions noted are these: Staphylococcus aureus, 16, 24 h. An outline of the steps:
as §3

Assay [6] relates to Staphylococcus aureus. The assay is described as follows: Antibacterial activity against Staphylococcus aureus NRS 107 after 24 hrs by broth microdilution method. Format: functional, organism-based. The following applies: NRS 107, 24 h. Put shortly:
as §3

In another assay the test system is Pichia kudriavzevii. The assay is described as follows: Antifungal activity against Candida krusei ATCC 6258 after 48 hrs by broth microdilution method. The format is functional, organism-based. The conditions noted are these: ATCC 6258, 48 h. Put shortly: (§4)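 Candida strains were grown on nutrient agar at 35–37 °C for 24 h and suspended in normal saline at 1.0–5.0 × 10³ cfu mL⁻¹, matched to a 0.5 McFarland standard. Broth microdilution was run in RPMI 1640 buffered with MOPS, with growth and sterility controls. Plates were incubated at 35–37 °C in a moist dark chamber, shaken, and read for optical density at 490 nm after 48 h.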

In a further assay the test system is Nakaseomyces nivariensis. The assay is described as follows: Antifungal activity against Candida nivariensis 5937-63 after 48 hrs by broth microdilution method. The format is functional, organism-based. The conditions noted are these: 5937-63, 48 h. An outline of the steps: as §4
Another assay relates to Candida parapsilosis. The experiment in a line: Antifungal activity against Candida parapsilosis ATCC 22019 after 48 hrs by broth microdilution method. The conditions noted are these: Lodderomyces parapsilosis, ATCC 22019, 48 h. Format: functional, organism-based. Put shortly: as §4
For a further assay, the system named is Candida albicans. The experiment in a line: Antifungal activity against Candida albicans ATCC 90028 after 48 hrs by broth microdilution method. The format is functional, organism-based. The conditions noted are these: ATCC 90028, 48 h. Put shortly:
as §4

A further assay relates to Nakaseomyces glabratus. The experiment in a line: Antifungal activity against Candida glabrata ATCC 90030 after 48 hrs by broth microdilution method. The format is functional, organism-based. The following applies: ATCC 90030, 48 h. An outline of the steps:
as §4

As for `ClC(Cl)(Cl)C1c2cc3ccccc3nc2C=C(c2ccccc2)N1Cc1ccccc1` (stereo not given), the GI50 with HeLa worked out at 27 µM; in the assay on Ishikawa, 15 µM; in the assay with SW1573, 5.1 µM; with T47D it was 71 µM; with WiDr, 46 µM.

With `CCCCN1C(c2ccccc2)=Cc2nc3ccccc3cc2C1C(Cl)(Cl)Cl` (stereo not given), the GI50 with HeLa was determined as 6.1 µM; in the assay on Ishikawa it was 3.1 µM; in the assay with SW1573, 6.5 µM; in the assay on T47D it was 15 µM; with WiDr it was 16 µM.

With `COC1OC(c2ccccc2)=Cc2nc3ccccc3cc21` (stereo not given), the GI50 in the assay on HeLa, in the assay with Ishikawa, in the assay on SW1573, with T47D and with WiDr was greater than 100 µM throughout. Moreover, the IC50 in the assay on Escherichia coli [1], in the assay with Escherichia coli [2], with Enterococcus faecalis, in the assay with Klebsiella oxytoca, with Klebsiella pneumoniae and in the assay with Pseudomonas aeruginosa was greater than 100 µM in each case. Also, the IC50 is greater than 100 µM in the assay on Staphylococcus aureus [3]; 29 µM in the assay on Staphylococcus aureus [4]; greater than 100 µM in the assay on Staphylococcus aureus [5]; greater than 100 µM in the assay on Staphylococcus aureus [6]; greater than 100 µM with Pichia kudriavzevii; greater than 100 µM in the assay on Nakaseomyces nivariensis. Besides, the IC50 in the assay with Candida parapsilosis, in the assay with Candida albicans and in the assay with Nakaseomyces glabratus was greater than 100 µM throughout.

For `ClC(Cl)(Cl)C1c2cc3ccccc3nc2C=C(c2ccccc2)N1CCc1ccccc1` (stereo not given), the GI50 with HeLa stood at 38 µM; in the assay with Ishikawa, 25 µM; in the assay with SW1573, 5.5 µM; with T47D, 60 µM; with WiDr it was 57 µM.

As to `C=CCN1C(c2ccccc2)=Cc2nc3ccccc3cc2C1C(Cl)(Cl)Cl` (stereo not given), the concentration for 50% growth inhibition (GI50) with HeLa is 32 µM; with Ishikawa it was 31 µM; in the assay with SW1573, 46 µM; with T47D, 48 µM; in the assay on WiDr, 42 µM.

For the compound `CCOc1ccc(CCN2C(c3ccccc3)=Cc3nc4ccccc4cc3C2C(Cl)(Cl)Cl)cc1OCC` (stereo not given), the GI50 came to 5.6 µM with HeLa; 4.1 µM in the assay on Ishikawa; 4.3 µM in the assay with SW1573; 54 µM in the assay on T47D; 37 µM with WiDr.

On to `CCOC1OC(c2ccccc2)=Cc2nc3ccccc3cc21` (stereo not given), for which the GI50 in the assay on HeLa, in the assay on Ishikawa, in the assay with SW1573, in the assay on T47D and in the assay on WiDr was greater than 100 µM each time. In addition, the half-inhibitory concentration (IC50) in the assay with Escherichia coli [1] turned out to be 20 µM; in the assay with Escherichia coli [2] it was 27 µM; in the assay on Enterococcus faecalis, 25 µM; with Klebsiella oxytoca it was 63 µM; with Klebsiella pneumoniae it was 56 µM; in the assay on Pseudomonas aeruginosa it was 22 µM. Moreover, the IC50 was 20 µM in the assay with Staphylococcus aureus [3]; 23 µM in the assay on Staphylococcus aureus [4]; 17 µM with Staphylococcus aureus [5]; 24 µM in the assay on Staphylococcus aureus [6]; 4.5 µM with Pichia kudriavzevii; 16 µM in the assay on Nakaseomyces nivariensis. In addition, the values for the half-inhibitory concentration (IC50) in the assay on Candida parapsilosis, with Candida albicans and in the assay on Nakaseomyces glabratus were 20 µM, 20 µM and 18 µM, respectively.

For the compound `ClC(Cl)(Cl)C1c2cc3ccccc3nc2C=C(c2ccccc2)N1CCN1CCOCC1` (stereo not given), the GI50 in the assay on HeLa was 6.5 µM; in the assay with Ishikawa, 17 µM; in the assay with SW1573, 31 µM; with T47D it was 26 µM; with WiDr, 20 µM.

The term GI50 denotes the concentration giving 50% growth inhibition. Lower therefore signals more potent growth inhibition. By IC50 is commonly meant the concentration that gives 50% inhibition.
